Legend:
[1] = system: kin-src binding to plasma membranes (src receptor); test: Competition of kin-src membrane binding by peptides or polypeptides; design: species or system vole
Procedure, shortened: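 [35S]methionine-labelled chimera translated in rabbit reticulocyte lysate (90 min, 30°C; Triton X-100 0.075% final), then incubated 30 min at 20°C with 1T cell P100 membranes with increasing myristylated peptide. Also tested: 8-mer at 92 µM, 15-mer at 58 µM, or in vitro translated competitor polypeptide. Pellets at 100,000 g; gel slices counted. Pellet without membranes subtracted; untreated membranes set to 100%.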

[2] = system: pp60v-src binding to plasma membranes (src receptor); conditions: previous experiments; ref Resh, 1989; cited from earlier work
[3] = system: pp60v-src binding to plasma membranes (src receptor); test: Competition of pp60v-src membrane binding by peptides or polypeptides; design: species or system vole
Procedure, shortened: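 1T cell P100 membranes incubated with [35S]methionine-labelled, reticulocyte-lysate-translated protein plus increasing myristylated N-terminal peptides, including Lys→Asn or Arg variants. Nonmyristylated peptide served as control. Incubation 30 min at 20°C, then ultracentrifugation at 100,000 g. Gel slices counted by scintillation. Pellet without membranes subtracted; binding to untreated membranes normalised to 100%.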

[4] = system: del 15-263 binding to vole cell membranes (P100); test: Competition of del 15-263 membrane binding by MGYsrc peptide
Procedure, shortened: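 In vitro translated [35S]methionine-labelled deletion mutant (rabbit reticulocyte lysate) incubated with vole P100 membranes with increasing myristylated src peptide. Binding quantitated by gel slice scintillation counting, pellet without membranes subtracted, untreated membranes set to 100%. In parallel, membranes were incubated 15 min at 20°C with 4 × 10^5 c.p.m. 125I-peptide, then 15 min with BS3 crosslinker, in the presence of increasing unlabelled peptide. After 100,000 g reisolation, SDS gel, and gamma counting of the excised band.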

NIH3T3 cells [5] = test: Transformation: morphology and growth in soft agar; format: cell-based
Procedure, shortened: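 NIH3T3 cells transduced with PLJ retroviral vector carrying src or chimera, or with vector alone. G418-resistant clones expanded, then morphology examined by phase-contrast microscopy. Growth in soft agar scored +/− per clone.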

NIH3T3 cells [6] = test: Subcellular fractionation and immunofluorescence of G418-resistant NIH3T3 clones; format: cell-based; conditions: for Percent association with cell fraction P1 / Percent association with cell fraction P100: percentage of total src kinase activity; for Percent association with cell fraction P1: 1,000-g pellet; for Percent association with cell fraction P100: 100,000-g pellet
Procedure, shortened: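 G418-resistant NIH3T3 clones (retroviral transfer) labelled 1 h with 50 µCi/ml [35S]methionine. Cells lysed by hypotonic Dounce homogenisation and spun into a 1,000 g pellet (P1), a 100,000 g pellet (P100) and S100. Fractions adjusted to kinase buffer, immunoprecipitated with anti-p60 serum, and subjected to in vitro kinase assay. Analysed by SDS-PAGE and scintillation counting; each fraction given as percent of total kinase activity.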

[7] = system: plasma membrane-enriched fractions (P100) from vole cells; membrane-bound src receptor; test: In vitro membrane binding of in vitro translated src proteins; conditions: for decrease in membrane-binding capacity versus wild type: P100 membranes from normal vole cells, average of three experiments, Fig. 5
myristyl transferase = test: Efficiency of myristylation on translation in reticulocyte lysate; format: biochemical; conditions: rabbit reticulocyte lysate; densitometry; normalized to pp60v-src = 1; Table II
Procedure, shortened: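 Constructs translated in rabbit reticulocyte lysate for 90 min at 30°C, with either 0.4 µCi/µl [35S]methionine or 0.7 µCi/µl [3H]myristic acid. Products resolved by SDS gel; myristate-to-methionine incorporation ratio expressed relative to wild-type.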

[8] = peptide at 340 μM, 1T cell P100 membranes, Fig. 2

## GNAAAAKKY [8 mer]
[1]; peptide at 92 μM
  inhibition of membrane binding of kin-src: 35%
[2]
  inhibition of pp60v-src binding: failed to detect inhibition

## GQ1WTTPLY [myristylated gag peptide, reference compound]
[1]; data not shown
  effect on the binding of kin-src: did not have a significant effect

## GSSKSKPKDPSY [GYsrc]
[3]; [8]
  inhibition of pp60v-src membrane binding: 10-20%
[1]; [8]
  inhibition of kin-src membrane binding: 10-20%

## GSSKSKPKDPSY [MGYsrc]
[3]; competition never complete, on average, Figs. 2 and 4
  maximum inhibition of pp60v-src binding: 50-60%
[4]; increasing MGYsrc, vole cell P100 membranes, Fig. 6
  inhibition of binding of the del 15-263 polypeptide: 80-90%
[4]; read-out: Ki for membrane binding of del 15-263, vole P100 membranes, Fig. 7
  Ki: 35 µM
[1]; from the shape of the binding curve in Fig. 2
  kin-src polypeptide released from the membrane by MGYsrc: ~75%

## pp60v-src: protein product of the v-src gene of Rous sarcoma virus; NH2 terminus M G S S K S K P K D P S Q R
NIH3T3 cells [5]; G418-resistant clonal populations, phase contrast, Fig. 3
  morphology of expressing cells: fully transformed
NIH3T3 cells [5]; G418-resistant clones, Table III prints + for all four clones of each
  growth in soft agar: capable of growth in soft agar
[1]; equimolar or submolar concentrations of in vitro translated polypeptide, data not shown
  competition of radiolabeled kin-src binding by polypeptide: readily com- peted
NIH3T3 cells [6]; clone 1
  Percent association with cell fraction P1: 43%
  Percent association with cell fraction P100: 47%
NIH3T3 cells [6]; clone 2
  Percent association with cell fraction P1: 32%
  Percent association with cell fraction P100: 61%
NIH3T3 cells [6]; clone 3
  Percent association with cell fraction P1: 17%
  Percent association with cell fraction P100: 67%
NIH3T3 cells [6]; clone 4
  Percent association with cell fraction P1: 34%
  Percent association with cell fraction P100: 57%
NIH3T3 cells [6]; hypotonic lysis and differential centrifugation, Table III
  polypeptide membrane associated in vivo: 80-90%
NIH3T3 cells [6]; indirect immunofluorescence and cellular fractionation
  subcellular localization in vivo: punctate membrane staining
[7]; 1T membranes (P100), 30 min at 20°C, average of four experiments, Fig. 1
  ratio of src protein in the pellet fraction +Mbs/-Mbs: 3.2

## v-src N5+9: mutant of v-src in which both lysines 5 and 9 were converted to asparagine
Myristyl transferase
  Relative incorporation [3H]myristate/[35S]methionine: 0.93
[7]
  decrease in membrane-binding capacity versus wild type: ~ 60%

## v-src N5: mutant of v-src in which lysine 5 has been converted to asparagine
Myristyl transferase
  Relative incorporation [3H]myristate/[35S]methionine: 0.99
[7]
  decrease in membrane-binding capacity versus wild type: 30%

## v-src N9: mutant of v-src in which lysine 9 has been converted to asparagine
Myristyl transferase
  Relative incorporation [3H]myristate/[35S]methionine: 0.98
[7]
  decrease in membrane-binding capacity versus wild type: 45%
